Test results taken from ChEMBL document CHEMBL1153199, “Fluconazole analogues containing 2H-1,4-benzothiazin-3(4H)-one or 2H-1,4-benzoxazin-3(4H)-one moieties, a novel class of anti-Candida agents” (2010).
Values after ≈ are worked out from the molar mass of the structure shown. Active and inactive are the calls of the source. No cut-off for these calls is given here.

Legend:
Format in all cases: functional
Candida albicans [1] = test: Antifungal activity against Candida albicans ATCC 24433 after 48 hrs by broth microdilution method
Procedure, shortened: (§1)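 Broth microdilution run per CLSI M27-A2 in RPMI 1640 buffered to pH 7.0 with MOPS. Fluconazole and amphotericin B served as reference drugs. Endpoints were read after 48 h, visually or by spectrophotometer where needed. MIC was taken as the concentration giving 50% inhibition relative to the positive control.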

Aspergillus niger = test: Antifungal activity against Aspergillus niger ATCC 16404 after 48 hrs by broth microdilution method
Candida albicans [2] = test: Antifungal activity against Candida albicans ATCC 2091 after 48 hrs by broth microdilution method; details: ATCC 2091, 48 h; procedure, shortened: as §1
Candida albicans [3] = test: Antifungal activity against Candida albicans ATCC 90028 after 48 hrs by broth microdilution method; details: ATCC 90028, 48 h; procedure, shortened: as §1
Nakaseomyces glabratus = test: Antifungal activity against Candida glabrata ATCC 90030 after 48 hrs by broth microdilution method; details: ATCC 90030, 48 h; procedure, shortened: as §1
Pichia kudriavzevii = test: Antifungal activity against Candida krusei ATCC 6258 after 48 hrs by broth microdilution method; details: ATCC 6258, 48 h
Procedure, shortened: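 Broth microdilution MIC per CLSI M27-A2 in RPMI 1640 buffered to pH 7.0 with MOPS. End points were read at 48 h, visually or by spectrophotometer where needed. For fluconazole and the synthetic compounds, MIC was the concentration giving 50% inhibition relative to the positive control. Fluconazole and amphotericin B served as positive controls.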

Candida tropicalis = test: Antifungal activity against Candida tropicalis ATCC 750 after 48 hrs by broth microdilution method; details: ATCC 750, 48 h; procedure, shortened: as §1
Fusarium proliferatum = test: Antifungal activity against Fusarium proliferatum ATCC 10052 after 48 hrs by broth microdilution method
Candida albicans [4] = test: Antifungal activity against Candida albicans ATCC 10231 after 48 hrs by broth microdilution method; details: ATCC 10231, 48 h; procedure, shortened: as §1

`C[C@@H]1[C@H](O)[C@@H](C)/C=C/C=C/C=C/C=C/C=C/C=C/C=C/[C@H](O[C@@H]2O[C@H](C)[C@@H](O)[C@H](N)[C@@H]2O)C[C@@H]2O[C@](O)(C[C@@H](O)C[C@@H](O)[C@H](O)CC[C@@H](O)C[C@@H](O)CC(=O)O[C@H]1C)C[C@H](O)[C@H]2C(=O)O` [AMPHOTERICIN B] showed an MIC (Candida albicans [1]; ATCC 24433, 48 h) of 0.25 µg/mL (≈ 0.271 µM), an MIC (Aspergillus niger; ATCC 16404, 48 h) of 1 µg/mL (≈ 1.08 µM) and an MIC (Candida albicans [2]) of 0.5 µg/mL (≈ 0.541 µM). For the same molecule, the MIC (Candida albicans [3]) was 0.5 µg/mL (≈ 0.541 µM), the MIC (Nakaseomyces glabratus) was 0.25 µg/mL (≈ 0.271 µM) and the MIC (Pichia kudriavzevii) was 0.5 µg/mL (≈ 0.541 µM). The MIC (Candida tropicalis) was 0.5 µg/mL (≈ 0.541 µM), the MIC (Fusarium proliferatum; ATCC 10052, 48 h) was 2 µg/mL (≈ 2.16 µM) and the MIC (Candida albicans [4]) was 0.5 µg/mL (≈ 0.541 µM).

For `O=C1CSc2cc(Br)ccc2N1CC(O)(Cn1cncn1)c1ccc(F)cc1F` (stereo not drawn), the MIC (Candida albicans [1]; ATCC 24433, 48 h) was 1 µg/mL (≈ 2.08 µM), the MIC (Aspergillus niger) was “inactive” and the MIC (Fusarium proliferatum) was “inactive”.

In the case of `O=C1COc2ccc(Cl)cc2N1CC(O)(Cn1cncn1)c1ccc(Br)cc1` (stereo not drawn), the MIC (Candida albicans [1]; ATCC 24433, 48 h) is reported as 4 µg/mL (≈ 8.63 µM), the MIC (Aspergillus niger) is reported as “inactive” and the MIC (Fusarium proliferatum) is reported as “inactive”.

In the case of `Cc1ccc2c(c1)SCC(=O)N2CC(O)(Cn1cncn1)c1ccc(F)cc1F` (stereo not drawn), the MIC (Candida albicans [1]; ATCC 24433, 48 h) is reported as 2 µg/mL (≈ 4.8 µM), the MIC (Aspergillus niger) is reported as “inactive” and the MIC (Fusarium proliferatum) is reported as “inactive”.

`CC(=O)c1ccc2c(c1)N(CC(O)(Cn1cncn1)c1ccc(Br)cc1)C(=O)CO2` (stereo not drawn) was tested, and the MIC (Candida albicans [1]; ATCC 24433, 48 h) was 32 µg/mL (≈ 67.9 µM), the MIC (Aspergillus niger) was “inactive” and the MIC (Fusarium proliferatum) was “inactive”.

In the case of `O=C1COc2ccc(Cl)cc2N1CC(O)(Cn1cncn1)c1ccc(F)cc1F` (stereo not drawn), the MIC (Candida albicans [1]; ATCC 24433, 48 h) is reported as 8 µg/mL (≈ 19 µM), the MIC (Aspergillus niger) is reported as “inactive” and the MIC (Fusarium proliferatum) is reported as “inactive”.

`O=C1COc2ccc(Cl)cc2N1CC(O)(Cn1cncn1)c1ccc(F)cc1` (stereo not drawn) was tested, and the MIC (Candida albicans [1]; ATCC 24433, 48 h) was 16 µg/mL (≈ 39.7 µM), the MIC (Aspergillus niger) was “inactive” and the MIC (Fusarium proliferatum) was “inactive”.

For `O=C1CSc2cc(Cl)ccc2N1CC(O)(Cn1cncn1)c1ccc(F)cc1` (stereo not drawn), the MIC (Candida albicans [1]; ATCC 24433, 48 h) was 2 µg/mL (≈ 4.77 µM), the MIC (Aspergillus niger) was “inactive” and the MIC (Fusarium proliferatum) was “inactive”.

In the case of `OC(Cn1cncn1)(Cn1cncn1)c1ccc(F)cc1F` [FLUCONAZOLE], the MIC (Candida albicans [1]; ATCC 24433, 48 h) is reported as 0.25 µg/mL (≈ 0.816 µM), the MIC (Aspergillus niger; ATCC 16404, 48 h) is reported as 128 µg/mL (≈ 418 µM) and the MIC (Candida albicans [2]) is reported as 0.5 µg/mL (≈ 1.63 µM). For the same molecule, the MIC (Candida albicans [3]) was 0.5 µg/mL (≈ 1.63 µM), the MIC (Nakaseomyces glabratus) was 4 µg/mL (≈ 13.1 µM) and the MIC (Pichia kudriavzevii) was 64 µg/mL (≈ 209 µM). The MIC (Candida tropicalis) was 2 µg/mL (≈ 6.53 µM), the MIC (Fusarium proliferatum; ATCC 10052, 48 h) was > 128 µg/mL and the MIC (Candida albicans [4]) was 1 µg/mL (≈ 3.27 µM).

`O=C1COc2ccc(Br)cc2N1CC(O)(Cn1cncn1)c1ccc(F)cc1F` (stereo not drawn) was tested, and the MIC (Candida albicans [1]; ATCC 24433, 48 h) was 16 µg/mL (≈ 34.4 µM), the MIC (Aspergillus niger) was “inactive” and the MIC (Fusarium proliferatum) was “inactive”.

With `CC(=O)c1ccc2c(c1)N(CC(O)(Cn1cncn1)c1ccc(F)cc1F)C(=O)CO2` (stereo not drawn) the MIC (Candida albicans [1]) was “inactive”, the MIC (Aspergillus niger) was “inactive” and the MIC (Fusarium proliferatum) was “inactive”.

For `COc1ccc2c(c1)SCC(=O)N2CC(O)(Cn1cncn1)c1ccc(F)cc1F` (stereo not drawn), the MIC (Candida albicans [1]; ATCC 24433, 48 h) was 4 µg/mL (≈ 9.25 µM), the MIC (Aspergillus niger) was “inactive” and the MIC (Fusarium proliferatum) was “inactive”.

With `O=C1COc2ccc([N+](=O)[O-])cc2N1CC(O)(Cn1cncn1)c1ccc(F)cc1F` (stereo not drawn) the MIC (Candida albicans [1]; ATCC 24433, 48 h) was 32 µg/mL (≈ 74.2 µM), the MIC (Aspergillus niger) was “inactive” and the MIC (Fusarium proliferatum) was “inactive”.

In the case of `O=C1CSc2cc(Cl)ccc2N1CC(O)(Cn1cncn1)c1ccc(F)cc1F` (stereo not drawn), the MIC (Candida albicans [1]; ATCC 24433, 48 h) is reported as 1 µg/mL (≈ 2.29 µM), the MIC (Aspergillus niger) is reported as “inactive” and the MIC (Fusarium proliferatum) is reported as “inactive”.

`COc1ccc2c(c1)SCC(=O)N2CC(O)(Cn1cncn1)c1ccc(F)cc1` (stereo not drawn) was tested, and the MIC (Candida albicans [1]; ATCC 24433, 48 h) was 8 µg/mL (≈ 19.3 µM), the MIC (Aspergillus niger) was “inactive” and the MIC (Fusarium proliferatum) was “inactive”.

With `O=C1COc2ccccc2N1CC(O)(Cn1cncn1)c1ccc(F)cc1F` (stereo not drawn) the MIC (Candida albicans [1]; ATCC 24433, 48 h) was 0.5 µg/mL (≈ 1.29 µM), the MIC (Aspergillus niger) was “inactive” and the MIC (Candida albicans [2]) was 0.25 µg/mL (≈ 0.647 µM). The MIC (Candida albicans [3]) was 0.12 µg/mL (≈ 0.311 µM), the MIC (Nakaseomyces glabratus) was 0.25 µg/mL (≈ 0.647 µM) and the MIC (Pichia kudriavzevii) was 16 µg/mL (≈ 41.4 µM). For the same molecule, the MIC (Candida tropicalis) was 2 µg/mL (≈ 5.18 µM), the MIC (Fusarium proliferatum) was “inactive” and the MIC (Candida albicans [4]) was 0.5 µg/mL (≈ 1.29 µM).

`O=C1CSc2ccccc2N1CC(O)(Cn1cncn1)c1ccc(F)cc1F` (stereo not drawn) was tested, and the MIC (Candida albicans [1]; ATCC 24433, 48 h) was 0.03 µg/mL (≈ 0.0745 µM), the MIC (Aspergillus niger) was “inactive” and the MIC (Candida albicans [2]) was 0.12 µg/mL (≈ 0.298 µM). The MIC (Candida albicans [3]) was 0.03 µg/mL (≈ 0.0745 µM), the MIC (Nakaseomyces glabratus) was 0.06 µg/mL (≈ 0.149 µM) and the MIC (Pichia kudriavzevii) was 4 µg/mL (≈ 9.94 µM). For the same molecule, the MIC (Candida tropicalis) was 0.5 µg/mL (≈ 1.24 µM), the MIC (Fusarium proliferatum) was “inactive” and the MIC (Candida albicans [4]) was 0.12 µg/mL (≈ 0.298 µM).

In the case of `COc1ccc2c(c1)SCC(=O)N2CC(O)(Cn1cncn1)c1ccc(Br)cc1` (stereo not drawn), the MIC (Candida albicans [1]; ATCC 24433, 48 h) is reported as 2 µg/mL (≈ 4.21 µM), the MIC (Aspergillus niger) is reported as “inactive” and the MIC (Fusarium proliferatum) is reported as “inactive”.
